Results taken from ChEMBL document CHEMBL5634209, “Computational design, synthesis, and assessment of 3-(4-(4-(1,3,4-oxadiazol-2-yl)-1H-imidazol-2-yl)phenyl)-1,2,4-oxadiazole derivatives as effective epidermal growth factor receptor inhibitors: a prospective strategy for anticancer therapy” (RSC Med Chem, 2024).
pIC50: −log10 of the molar value. Each block holds one compound with its values, some of them ahead of it.

Columns and labels:
[1] = Cytotoxicity against African green monkey Vero cells assessed as reduction in cell viability measured after 48 hrs by MTT assay; format: toxicity, cell-based; conditions: African green monkey (Chlorocebus sabaeus)
[2] = molecular target: Epidermal growth factor receptor (Homo sapiens, UniProt P00533); assay: Inhibition of wild type EGFR (unknown origin) incubated for 40 mins by Kinase Glo Max reagent based luminescence analysis
Sequence of Epidermal growth factor receptor (Homo sapiens, UniProt P00533) (P00533 whole entry): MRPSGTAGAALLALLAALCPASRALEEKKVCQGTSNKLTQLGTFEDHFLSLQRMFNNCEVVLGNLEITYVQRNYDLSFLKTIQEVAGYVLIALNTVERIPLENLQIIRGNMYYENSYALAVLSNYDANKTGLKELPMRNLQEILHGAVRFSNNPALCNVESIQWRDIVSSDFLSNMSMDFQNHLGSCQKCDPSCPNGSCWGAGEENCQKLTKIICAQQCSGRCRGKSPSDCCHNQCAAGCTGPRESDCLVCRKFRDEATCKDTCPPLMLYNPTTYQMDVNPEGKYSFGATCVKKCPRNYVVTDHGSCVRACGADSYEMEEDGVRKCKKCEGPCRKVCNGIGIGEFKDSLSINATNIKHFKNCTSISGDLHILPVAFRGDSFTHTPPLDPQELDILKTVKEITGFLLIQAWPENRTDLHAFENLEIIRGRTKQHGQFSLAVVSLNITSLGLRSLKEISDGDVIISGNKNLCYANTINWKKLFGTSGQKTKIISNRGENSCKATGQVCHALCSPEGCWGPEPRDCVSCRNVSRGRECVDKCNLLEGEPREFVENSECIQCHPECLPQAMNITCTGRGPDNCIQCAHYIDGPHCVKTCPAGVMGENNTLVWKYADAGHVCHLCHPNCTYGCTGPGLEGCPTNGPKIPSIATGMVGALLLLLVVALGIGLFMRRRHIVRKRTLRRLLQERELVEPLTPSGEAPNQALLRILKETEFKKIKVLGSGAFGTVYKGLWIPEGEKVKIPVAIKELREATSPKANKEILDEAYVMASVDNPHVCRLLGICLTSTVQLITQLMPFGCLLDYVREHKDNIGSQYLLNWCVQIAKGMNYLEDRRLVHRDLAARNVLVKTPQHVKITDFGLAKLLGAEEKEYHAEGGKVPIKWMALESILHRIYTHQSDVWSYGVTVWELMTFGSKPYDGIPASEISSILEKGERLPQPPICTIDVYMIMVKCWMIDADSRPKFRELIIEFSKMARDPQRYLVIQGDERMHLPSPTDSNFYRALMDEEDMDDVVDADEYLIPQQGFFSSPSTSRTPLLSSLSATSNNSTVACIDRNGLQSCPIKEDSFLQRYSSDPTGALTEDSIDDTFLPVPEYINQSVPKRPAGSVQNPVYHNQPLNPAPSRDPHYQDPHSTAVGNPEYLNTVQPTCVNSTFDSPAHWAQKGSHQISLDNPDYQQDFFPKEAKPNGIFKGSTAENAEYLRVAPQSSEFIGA

HepG2 [3] = assay: Antiproliferative activity against human HepG2 cells assessed as reduction in cell viability measured after 48 hrs by MTT assay; format: functional, cell-based; conditions: HepG2, 48 h
Procedure, shortened: (§1)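 Cells were grown at 37 °C in 5% CO2 in medium with 10% FBS: RPMI-1640 for A549, DU-145 and HepG2, and DMEM/F12 for PC-3. They were seeded at 5×10^3/well. At 70–80% confluence they were exposed to a concentration range diluted from a 60 mM DMSO stock for 48 h at 37 °C, with 0.1% DMSO as vehicle. MTT 5 mg/mL stock was added for 4 h, formazan dissolved in DMSO, A570 read, and % inhibition calculated against control. IC50 was taken from the concentration series.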

A549 = assay: Antiproliferative activity against human A549 cells assessed as reduction in cell viability measured after 48 hrs by MTT assay; format: functional, cell-based; conditions: A549, 48 h; procedure, shortened: as §1
[4] = Selectivity index, ratio of IC50 for cytotoxicity against African green monkey Vero cells to IC50 for antiproliferative activity against human DU-145 cells; format: toxicity, cell-based; conditions: Vero cells versus DU-145 cells, read-out: Ratio IC50
[5] = molecular target: Epidermal growth factor receptor (Homo sapiens, UniProt P00533, T790M); assay: Inhibition of EGFR T790M mutant (unknown origin) incubated for 40 mins by Kinase Glo Max reagent based luminescence analysis
Sequence of Epidermal growth factor receptor (Homo sapiens, UniProt P00533, T790M) (P00533 25-1210 T790M limits assumed): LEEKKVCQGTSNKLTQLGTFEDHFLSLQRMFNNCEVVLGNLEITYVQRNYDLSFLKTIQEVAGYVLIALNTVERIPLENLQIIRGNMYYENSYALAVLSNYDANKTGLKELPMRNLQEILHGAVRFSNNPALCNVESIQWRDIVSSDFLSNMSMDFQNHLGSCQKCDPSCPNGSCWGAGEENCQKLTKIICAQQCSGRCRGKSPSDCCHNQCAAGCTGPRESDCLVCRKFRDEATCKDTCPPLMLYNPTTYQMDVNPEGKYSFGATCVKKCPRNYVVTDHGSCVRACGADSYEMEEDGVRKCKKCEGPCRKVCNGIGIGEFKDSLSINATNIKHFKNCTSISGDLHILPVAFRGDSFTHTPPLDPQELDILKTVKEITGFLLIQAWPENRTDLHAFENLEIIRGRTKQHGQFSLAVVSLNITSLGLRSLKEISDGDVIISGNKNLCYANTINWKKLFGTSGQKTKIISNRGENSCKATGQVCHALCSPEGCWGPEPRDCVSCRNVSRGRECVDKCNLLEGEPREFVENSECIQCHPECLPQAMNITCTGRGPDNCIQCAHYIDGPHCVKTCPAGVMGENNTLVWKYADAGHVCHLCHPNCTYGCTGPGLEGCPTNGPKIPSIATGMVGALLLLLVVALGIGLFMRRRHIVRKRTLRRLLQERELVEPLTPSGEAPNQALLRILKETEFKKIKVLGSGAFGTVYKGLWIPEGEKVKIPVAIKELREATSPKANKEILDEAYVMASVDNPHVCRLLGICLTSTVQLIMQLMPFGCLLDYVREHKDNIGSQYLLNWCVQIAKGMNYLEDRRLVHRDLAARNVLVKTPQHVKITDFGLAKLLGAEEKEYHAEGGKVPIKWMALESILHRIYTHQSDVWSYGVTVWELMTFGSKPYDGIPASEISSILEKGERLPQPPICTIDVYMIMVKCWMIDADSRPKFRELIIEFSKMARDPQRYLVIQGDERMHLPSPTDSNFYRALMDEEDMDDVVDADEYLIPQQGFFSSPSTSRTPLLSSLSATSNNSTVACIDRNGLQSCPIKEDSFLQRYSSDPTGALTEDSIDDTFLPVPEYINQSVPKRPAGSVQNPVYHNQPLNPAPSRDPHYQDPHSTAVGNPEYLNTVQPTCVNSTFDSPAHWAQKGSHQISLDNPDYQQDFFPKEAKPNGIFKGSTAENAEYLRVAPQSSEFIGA

DU-145 = assay: Antiproliferative activity against human DU-145 cells assessed as reduction in cell viability measured after 48 hrs by MTT assay; format: functional, cell-based; conditions: DU-145, 48 h; procedure, shortened: as §1
[6] = Selectivity index, ratio of IC50 for cytotoxicity against African green monkey Vero cells to IC50 for antiproliferative activity against human A549 cells; format: toxicity, cell-based; conditions: Vero cells versus A549 cells, read-out: Ratio IC50
PC-3 = assay: Antiproliferative activity against human PC-3 cells assessed as reduction in cell viability measured after 48 hrs by MTT assay; format: functional, cell-based; conditions: PC-3, 48 h; procedure, shortened: as §1
[7] = Selectivity index, ratio of IC50 for cytotoxicity against African green monkey Vero cells to IC50 for antiproliferative activity against human PC-3 cells; format: toxicity, cell-based; conditions: Vero cells versus PC-3 cells, read-out: Ratio IC50
[8] = Selectivity index, ratio of IC50 for cytotoxicity against African green monkey Vero cells to IC50 for antiproliferative activity against human HepG2 cells; format: toxicity, cell-based; conditions: Vero cells versus HepG2 cells, read-out: Ratio IC50
HepG2 [9] = assay: Induction of apoptosis in human HepG2 cells assessed as viable cells at 0.44 uM incubated for 24 hrs by AnnexinV-FITC/PI staining based flow cytometry (reference value: 96.94%); format: functional; conditions: read-out: Activity
HepG2 [10] = assay: Induction of apoptosis in human HepG2 cells assessed as necrotic cells at 0.11 uM incubated for 24 hrs by AnnexinV-FITC/PI staining based flow cytometry (reference value: 0.12%); format: functional
HepG2 [11] = assay: Induction of cell cycle arrest in human HepG2 cells assessed as accumulation of cells at G2/M phase at 0.11 uM incubated for 24 hrs by propidium iodide staining based flow cytometry (reference value: 18.81%); format: functional
Procedure, shortened: (§2)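 HepG2 cells were seeded, incubated overnight at 37 °C and, at 70–80% confluence, treated 24 h with 0.11, 0.22 or 0.44 µM in fresh medium; untreated cells served as control. Cells were then digested, washed in PBS and fixed in pre-cooled 75% ethanol at 4 °C for over 18 h. Staining used propidium iodide 50 µg/mL plus RNase 50 µg/mL for 30 min at 37 °C, and DNA content was read by flow cytometry.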

HepG2 [12] = assay: Induction of cell cycle arrest in human HepG2 cells assessed as accumulation of cell debris at 0.44 uM incubated for 24 hrs by propidium iodide staining based flow cytometry (reference value: 0.12%); format: functional; procedure, shortened: as §2
HepG2 [13] = assay: Induction of cell cycle arrest in human HepG2 cells assessed as accumulation of cells at G2/M phase at […] incubated for 24 hrs by propidium iodide staining based flow cytometry (reference value: 18.81%); format: functional; conditions: dose 0.22 µM
HepG2 [14] = assay: Induction of apoptosis in human HepG2 cells assessed as necrotic cells at […] incubated for 24 hrs by AnnexinV-FITC/PI staining based flow cytometry (reference value: 0.12%); format: functional; conditions: dose 0.22 µM
HepG2 [15] = assay: Induction of apoptosis in human HepG2 cells assessed as necrotic cells at 0.44 uM incubated for 24 hrs by AnnexinV-FITC/PI staining based flow cytometry (reference value: 0.12%); format: functional
HepG2 [16] = assay: Induction of apoptosis in human HepG2 cells assessed as early apoptotic cells at 0.11 uM incubated for 24 hrs by AnnexinV-FITC/PI staining based flow cytometry (reference value: 2.91%); format: functional
HepG2 [17] = assay: Induction of apoptosis in human HepG2 cells assessed as late apoptotic cells at […] incubated for 24 hrs by AnnexinV-FITC/PI staining based flow cytometry (reference value: 0.032%); format: functional; conditions: dose 0.22 µM
HepG2 [18] = assay: Induction of cell cycle arrest in human HepG2 cells assessed as accumulation of cell debris at […] incubated for 24 hrs by propidium iodide staining based flow cytometry (reference value: 0.12%); format: functional; conditions: dose 0.22 µM
HepG2 [19] = assay: Induction of apoptosis in human HepG2 cells assessed as late apoptotic cells at 0.11 uM incubated for 24 hrs by AnnexinV-FITC/PI staining based flow cytometry (reference value: 0.032%); format: functional
HepG2 [20] = assay: Induction of cell cycle arrest in human HepG2 cells assessed as accumulation of cells at G0/G1 phase at […] incubated for 24 hrs by propidium iodide staining based flow cytometry (reference value: 35.61%); format: functional; conditions: dose 0.22 µM
HepG2 [21] = assay: Induction of apoptosis in human HepG2 cells assessed as early apoptotic cells at 0.44 uM incubated for 24 hrs by AnnexinV-FITC/PI staining based flow cytometry (reference value: 2.91%); format: functional
HepG2 [22] = assay: Induction of cell cycle arrest in human HepG2 cells assessed as accumulation of cells at S phase at […] incubated for 24 hrs by propidium iodide staining based flow cytometry (reference value: 46.98%); format: functional; conditions: dose 0.22 µM
HepG2 [23] = assay: Induction of apoptosis in human HepG2 cells assessed as viable cells at […] incubated for 24 hrs by AnnexinV-FITC/PI staining based flow cytometry (reference value: 96.94%); format: functional; conditions: dose 0.22 µM, read-out: Activity
HepG2 [24] = assay: Induction of cell cycle arrest in human HepG2 cells assessed as accumulation of cells at G2/M phase at 0.44 uM incubated for 24 hrs by propidium iodide staining based flow cytometry (reference value: 18.81%); format: functional; procedure, shortened: as §2
HepG2 [25] = assay: Induction of apoptosis in human HepG2 cells assessed as early apoptotic cells at […] incubated for 24 hrs by AnnexinV-FITC/PI staining based flow cytometry (reference value: 2.91%); format: functional; conditions: dose 0.22 µM
HepG2 [26] = assay: Induction of cell cycle arrest in human HepG2 cells assessed as accumulation of cell debris at 0.11 uM incubated for 24 hrs by propidium iodide staining based flow cytometry (reference value: 0.12%); format: functional; procedure, shortened: as §2
HepG2 [27] = assay: Induction of apoptosis in human HepG2 cells assessed as viable cells at 0.11 uM incubated for 24 hrs by AnnexinV-FITC/PI staining based flow cytometry (reference value: 96.94%); format: functional; conditions: read-out: Activity
HepG2 [28] = assay: Induction of cell cycle arrest in human HepG2 cells assessed as accumulation of cells at G0/G1 phase at 0.11 uM incubated for 24 hrs by propidium iodide staining based flow cytometry (reference value: 35.61%); format: functional; procedure, shortened: as §2
HepG2 [29] = assay: Induction of cell cycle arrest in human HepG2 cells assessed as accumulation of cells at S phase at 0.11 uM incubated for 24 hrs by propidium iodide staining based flow cytometry (reference value: 46.98%); format: functional; procedure, shortened: as §2
HepG2 [30] = assay: Induction of cell cycle arrest in human HepG2 cells assessed as accumulation of cells at S phase at 0.44 uM incubated for 24 hrs by propidium iodide staining based flow cytometry (reference value: 46.98%); format: functional; procedure, shortened: as §2
HepG2 [31] = assay: Induction of cell cycle arrest in human HepG2 cells assessed as accumulation of cells at G0/G1 phase at 0.44 uM incubated for 24 hrs by propidium iodide staining based flow cytometry (reference value: 35.61%); format: functional; procedure, shortened: as §2
HepG2 [32] = assay: Induction of apoptosis in human HepG2 cells assessed as late apoptotic cells at 0.44 uM incubated for 24 hrs by AnnexinV-FITC/PI staining based flow cytometry (reference value: 0.032%); format: functional

Compound: CN(C)c1ccc(-c2nc(-c3ccc(-c4nc(-c5nnc(-c6ccncc6)o5)c[nH]4)cc3)no2)cc1
- IC50 at 48 h [1]: > 16000 nM
- pIC50 (HepG2 [3]): 5.75
- pIC50 (A549): 5.70
- selectivity ratio [4]: 6.42
- pIC50 (DU-145): 5.60
- selectivity ratio [6]: 8.08
- pIC50 (PC-3): 5.66
- selectivity ratio [7]: 7.3
- selectivity ratio [8]: 9.03

Compound: COc1cc(-c2nc(-c3ccc(-c4nc(-c5nnc(-c6ccncc6)o5)c[nH]4)cc3)no2)cc(OC)c1OC
- viability at 0.44 µM (HepG2 [9]): 53.3%
- IC50 at 48 h [1]: > 14000 nM
- pIC50 [2]: 6.99
- Activity (HepG2 [10]): 0.14%
- Activity (HepG2 [11]): 23.99%
- Activity (HepG2 [12]): 41.32%
- Activity (HepG2 [13]): 34.03%
- pIC50 (HepG2 [3]): 6.96
- Activity (HepG2 [14]): 0.456%
- Activity (HepG2 [15]): 0.563%
- Activity (HepG2 [16]): 11.32%
- pIC50 (A549): 6.89
- Activity (HepG2 [17]): 21.78%
- Activity (HepG2 [18]): 6.72%
- Activity (HepG2 [19]): 8.96%
- Activity (HepG2 [20]): 36.01%
- selectivity ratio [4]: 32.5
- Activity (HepG2 [21]): 18.23%
- pIC50 [5]: 5.96
- Activity (HepG2 [22]): 31.16%
- pIC50 (DU-145): 6.37
- viability at […] (HepG2 [23]): 65.4%
- Activity (HepG2 [24]): 47.32%
- selectivity ratio [6]: 108
- pIC50 (PC-3): 6.92
- Activity (HepG2 [25]): 12.33%
- Activity (HepG2 [26]): 0.71%
- viability at 0.11 µM (HepG2 [27]): 79.6%
- Activity (HepG2 [28]): 37.51%
- Activity (HepG2 [29]): 38.98%
- selectivity ratio [7]: 117
- Activity (HepG2 [30]): 19.22%
- selectivity ratio [8]: 127
- Activity (HepG2 [31]): 35.02%
- Activity (HepG2 [32]): 27.92%

Second part, led by results:

- pIC50 [2]: 6.02
- pIC50 (HepG2 [3]): 5.91
- pIC50 (A549): 5.96
- pIC50 [5]: 5.92
- pIC50 (DU-145): 5.76
- pIC50 (PC-3): 5.89
Compound: COc1ccc(-c2nc(-c3ccc(-c4nc(-c5nnc(-c6ccncc6)o5)c[nH]4)cc3)no2)cc1
- IC50 at 48 h [1]: > 16000 nM
- selectivity ratio [4]: 9.2
- selectivity ratio [6]: 14.5
- selectivity ratio [7]: 12.4
- selectivity ratio [8]: 12.9

- pIC50 (HepG2 [3]): 5.42
- pIC50 (A549): 5.57
- pIC50 (DU-145): 5.37
- pIC50 (PC-3): 5.46
Compound: Brc1ccc(-c2nc(-c3ccc(-c4nc(-c5nnc(-c6ccncc6)o5)c[nH]4)cc3)no2)cc1
- IC50 at 48 h [1]: > 20000 nM
- selectivity ratio [4]: 4.7
- selectivity ratio [6]: 7.46
- selectivity ratio [7]: 5.34
- selectivity ratio [8]: 5.31

- pIC50 (HepG2 [3]): 5.67
- pIC50 (A549): 5.69
- pIC50 (DU-145): 5.63
- pIC50 (PC-3): 5.73
Compound: Cc1ccc(-c2nc(-c3ccc(-c4nc(-c5nnc(-c6ccncc6)o5)c[nH]4)cc3)no2)cc1
- IC50 at 48 h [1]: > 15000 nM
- selectivity ratio [4]: 6.41
- selectivity ratio [6]: 7.38
- selectivity ratio [7]: 8.02
- selectivity ratio [8]: 7.1
